The source of these data is PMC5143172 (Leukemia, 2016).

The test system of data set [1] is IkB. Kind of data set: Nuclear retention of IkB in CLL cells. As to conditions: 0.5 μM. In kind it is cell-based, Human. The method in brief:
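Treated primary CLL cells were fractionated into nuclear extracts with a commercial kit. Proteins were resolved by SDS-PAGE and probed with anti-IκB antibodies. Bands were detected by chemiluminescence and quantified by densitometry.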

Data set [2] addresses T1, XPO1 (Homo sapiens, UniProt O14980). Kind of data set: XPO1 total protein in primary CLL cells. In kind it is cell-based. As to conditions: 0.5 μM. A digest of the protocol: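 Freshly isolated patient CLL cells were treated with DMSO or 0.5 μM compound and harvested at 2, 4, 8 and 18 h (N=3). Cells were lysed in RIPA buffer, resolved by SDS-PAGE and immunoblotted for XPO1. Signal was detected by chemiluminescence and quantified by densitometry.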

Data set [3] concerns primary AML samples. Description: Proliferation assay. In kind it is cell-based. As to conditions: Homo sapiens. A digest of the protocol: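 Primary AML cells came from blood or frozen bone marrow of three newly diagnosed, untreated patients, collected under informed consent. Viability was measured by WST-1 assay after treatment with the test compound.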
The target of data set [4] is T2, XPO1 (Saccharomyces cerevisiae, UniProt P30822, DEL377-413/T539C). Description: Pull-down inhibition assay of XPO1 with immobilized NESs. In kind it is biochemical. Particulars: 10uM inhibitor. A digest of the protocol: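 Purified recombinant yeast XPO1 (2 μM) was pre-incubated with RanGTP (10 μM) and 10 μM inhibitor for varying times at 4°C. The mixture was rotated with immobilized GST-PKI NES for 1 h. After extensive washing, bound protein was resolved by SDS-PAGE and stained with Coomassie Blue.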

Data set [5] relates to MV4-11. Kind of data set: MV4-11 xenograft mouse model of AML. In kind it is in vivo, NSG mice. Particulars: day 21.
Data set [6] addresses T2, XPO1. Description: Reversibility of inhibitor conjugation to XPO1. In kind it is biochemical. Particulars: 10uM inhibitor; dialysis or DTT, 24 hours. A digest of the protocol:
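XPO1 was incubated in triplicate with 10 μM inhibitor, then dialysed or treated with DTT. It was then used in a binding assay with RanGTP and immobilized GST-MVM NES, with bound proteins resolved by SDS-PAGE and Coomassie staining. XPO1 band intensities were quantified and expressed as percentage of DMSO-treated controls.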

Data set [7] deals with Eμ-TCL1 leukemic splenocytes. Description: Eμ-TCL1-C57BL/6 transplant mouse model of CLL. In kind it is in vivo, C57BL/6 mice. The method in brief:
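CD19+CD5+ splenocytes (1×10^7) from an Eμ-TCL1 donor with active leukemia (>10% CD45+CD5+CD19+ in blood) and splenomegaly were injected into C57BL/6 mice by tail vein. At onset (≥10% CD45+CD5+CD19+), mice were randomized to oral gavage with vehicle (0.5% methylcellulose/1% Tween80), test compound 15 mg/kg daily or twice weekly, or ibrutinib 20 mg/kg. Blood flow cytometry was done weekly and spleen volume measured at euthanasia. Kaplan-Meier/log-rank, mixed-effects model, ANOVA (log-transformed, Dunnett).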

Data set [8] has as its system primary CLL cells. Kind of data set: Cytotoxicity in primary CLL cells by MTS. As to conditions: 48h (24h in Supplementary Figure 6). In kind it is cell-based, Human.
In data set [9] the test system is primary CLL cells. Kind of data set: Apoptosis of primary CLL cells by annexin-V/PI in FBS or human serum. In kind it is cell-based. As to conditions: 10% fetal bovine serum or human serum, 24h.
Data set [10] concerns the target T1, XPO1. Description: XPO1 degradation by SINE compound treatment in HT1080 cells. In kind it is cell-based. Particulars: 25-1000 nM, 18 hours.
For data set [11], the system named is GC-DLBCL cell lines. Description: Proliferation of GC-DLBCL cell lines by MTS. In kind it is cell-based.
Data set [12] can be described thus: Brain penetration, monkey. In kind it is in vivo.
Data set [13] deals with ABC-DLBCL cell lines. Description: Proliferation of ABC-DLBCL cell lines by MTS. In kind it is cell-based.
Data set [14] can be described thus: Brain penetration, rat. In kind it is in vivo.
Data set [15] relates to p53. Description: Confocal microscopy of p53 localization in MV4-11. In kind it is cell-based. Particulars: MV4-11, confocal microscopy. A digest of the protocol: (§1)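 About 200,000 cells were cytospun onto slides, then fixed, permeabilized, blocked and immunostained for p53 (MV4-11) or NPM1 (OCI-AML3). DNA was counterstained with DAPI, and subcellular localization was imaged by confocal microscopy using merged channels.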

Data set [16] is described as follows: Brain penetration, mouse. In kind it is in vivo.
In data set [17] the test system is NPM1. Kind of data set: Confocal microscopy of NPM1 localization in OCI-AML3. In kind it is cell-based. A digest of the protocol: as §1
Data set [18] in a line: Plasma accumulation after repetitive dosing. In kind it is in vivo. Particulars: data not shown.

T1 sequence (O14980 whole entry): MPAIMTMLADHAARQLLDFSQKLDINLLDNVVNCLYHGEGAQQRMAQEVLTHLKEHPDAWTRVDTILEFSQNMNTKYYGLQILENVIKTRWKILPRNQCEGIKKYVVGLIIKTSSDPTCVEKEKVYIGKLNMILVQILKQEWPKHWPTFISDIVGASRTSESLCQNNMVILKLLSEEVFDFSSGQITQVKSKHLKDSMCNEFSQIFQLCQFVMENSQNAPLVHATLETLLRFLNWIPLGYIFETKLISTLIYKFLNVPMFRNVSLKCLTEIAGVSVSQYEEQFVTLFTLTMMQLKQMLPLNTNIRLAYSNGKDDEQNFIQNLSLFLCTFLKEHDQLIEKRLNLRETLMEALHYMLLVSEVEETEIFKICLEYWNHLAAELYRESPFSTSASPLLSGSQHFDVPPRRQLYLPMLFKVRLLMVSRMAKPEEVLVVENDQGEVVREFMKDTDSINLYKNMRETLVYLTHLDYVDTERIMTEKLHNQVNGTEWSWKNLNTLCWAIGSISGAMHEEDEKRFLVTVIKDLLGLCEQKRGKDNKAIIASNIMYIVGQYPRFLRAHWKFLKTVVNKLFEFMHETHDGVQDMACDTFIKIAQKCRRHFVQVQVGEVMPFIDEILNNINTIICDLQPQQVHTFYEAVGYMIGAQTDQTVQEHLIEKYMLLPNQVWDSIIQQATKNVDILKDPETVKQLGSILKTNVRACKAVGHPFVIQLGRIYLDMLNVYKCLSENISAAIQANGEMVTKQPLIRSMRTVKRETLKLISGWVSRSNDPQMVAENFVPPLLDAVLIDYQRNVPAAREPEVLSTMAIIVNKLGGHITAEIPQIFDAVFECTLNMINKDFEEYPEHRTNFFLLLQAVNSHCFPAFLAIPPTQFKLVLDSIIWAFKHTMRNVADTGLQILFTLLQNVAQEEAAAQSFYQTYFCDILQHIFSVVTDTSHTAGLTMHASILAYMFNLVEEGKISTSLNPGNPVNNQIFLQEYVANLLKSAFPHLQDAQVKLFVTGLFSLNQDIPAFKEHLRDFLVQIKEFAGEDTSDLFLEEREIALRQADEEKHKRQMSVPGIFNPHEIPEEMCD

Regarding `O=C(/C=C\n1cnc(-c2cc(C(F)(F)F)cc(C(F)(F)F)c2)n1)NNc1cnccn1` [KPT-330, selinexor, reference compound], the “Time of treatment to nuclear retention of IkB” value in data set [1] was ≤ 8 h. In data set [2], the “Time post-treatment at which XPO1 total protein was decreased” value was ≤ 4 h. In [3], this compound had an IC50 of 100 nM. In addition, in [4], the “Incubation time with XPO1 to completely inhibit XPO1 binding to PKI NES” value was 60 min. In [5] (20 mg/kg 2x/week), the “White blood cell count (WBC) vs vehicle” value is “significantly reduced WBC”.

`NC(=O)/C(=C/n1cnc(-c2cc(C(F)(F)F)cc(C(F)(F)F)c2)n1)c1cncnc1` [KPT-8602]: the “Time of treatment to nuclear retention of IkB” value in data set [1] is ≤ 8 h. Also, in data set [6], the “Reversibility of conjugation to XPO1” value was “slowly reversible manner”. In data set [7] (Fig.4A cohort, 15 mg/kg daily, oral gavage, vehicle 33 days), the “Median OS” value is 70 days. In [7] (Fig.4B, 15 mg/kg daily, three weeks post-treatment, p<0.001), the “Percentage of CD5+ B-cells in peripheral blood vs vehicle or KPT-8602 2x/week” value is recorded as “significantly lower”. Moreover, the “Spleen size at study removal vs all other groups” value in [7] (Fig.4C, 15 mg/kg daily, p<0.001) was “significantly smaller”. In data set [7] (Fig.4F cohort, KPT-8602 15 mg/kg daily, p<0.001), the “Spleen size vs vehicle or ibrutinib alone” value is “significantly smaller”. Moreover, in data set [7] (daily treatment, after 28 days), the “Change in body weight” value was “did not cause a significant change in body weight”. Besides, in [2], the “Time post-treatment at which XPO1 total protein was decreased” value was ≤ 4 h. The “Killing of primary CLL cells vs vehicle” value in data set [8] is “induced dose-dependent killing of primary CLL cells”. In addition, the “Apoptosis of CLL cells in FBS and HS” value in data set [9] was “effective in inducing apoptosis of CLL cells in both FBS and HS”. The XPO1 degradation result in [10] is given as “induces XPO1 degradation in HT1080 cells in a dose-dependent manner”. Further, in data set [11], the “Proliferation of GC-DLBCL cell lines” value was “inhibited proliferation”. Half-maximal inhibition in [3] (IC50) was put at 300 nM. The “Mean Concentration at 2h post dose Brain” value in data set [12] (Monkey, po 10 mg/kg) was <32 ng·h/g; in data set [14] (Rat, po 5 mg/kg), 70 ng·h/g; in [16] (Mouse, po 5 mg/kg) it was 105 ng·h/g. In addition, the “Mean Concentration at 2h post dose Plasma” value in data set [12] (Monkey, po 10 mg/kg) came to 1310 ng·h/mL; in [14] (Rat, po 5 mg/kg), 320 ng·h/mL; in data set [16] (Mouse, po 5 mg/kg), 550 ng·h/mL. For the same compound, the Kp at 2 h in data set [12] (monkey, brain/plasma, po, 10 mg/kg) was < 0.02; in [14] (rat, brain/plasma, po, 5 mg/kg), 0.22; in data set [16] (mouse, brain/plasma, po, 5 mg/kg), 0.19. Also, the “Proliferation of ABC-DLBCL cell lines” value in data set [13] is on record as “inhibited proliferation”. The “Accumulation of p53 in the nucleus” value in [15] is “significant accumulation”. For the same compound, in data set [4], the “Incubation time with XPO1 to completely inhibit XPO1 binding to PKI NES” value is 60 min. In addition, the “White blood cell count (WBC) vs vehicle” value in [5] (15 mg/kg daily and x2/week) is reported as “significantly reduced WBC”. The “Accumulation of NPM1 in the nucleus” value in data set [17] is “significant accumulation”. Moreover, in data set [18], the “Accumulation in plasma after repetitive dosing” value is “does not accumulate in plasma after repetitive dosing”.

For the compound `C=CC(=O)N1CCC[C@@H](n2nc(-c3ccc(Oc4ccccc4)cc3)c3c(N)ncnc32)C1` [ibrutinib, reference compound], the “Median OS” value in [7] (Fig.4D cohort, ibrutinib 20 mg/kg daily, vehicle 20 days) is on record as 26 days.
